Laboratory results from ChEMBL document CHEMBL6092133, “Enhancing the therapeutic window for Spectinamide anti-tuberculosis Agents: Synthesis, Evaluation, and activation of phosphate prodrug 3408” (Bioorg Med Chem Lett, 2024).
Calls of active or inactive are those of the source. The rule behind the calls is not given here.

Legend:
[1] = Toxicity in Sprague-Dawley rat assessed as maximum tolerated dose administered via iv infusion for 15 mins; format: organism-based; details: in vivo
How it was run: (§1)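 Rats given single intravenous doses either as a bolus over 5 or 30 seconds or as a timed infusion (minutes, per line). The highest dose tolerated without acute toxicity was recorded as MTD in mg/kg.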

[2] = Toxicity in Sprague-Dawley rat assessed as maximum tolerated dose administered as iv bolus injection for 5 sec; format: organism-based; details: in vivo; how it was run: as §1
[3] = Toxicity in Sprague-Dawley rat assessed as maximum tolerated dose administered via iv infusion for 30 mins; format: organism-based; details: in vivo; how it was run: as §1
[4] = Toxicity in Sprague-Dawley rat assessed as maximum tolerated dose administered as iv bolus injection for 30 sec; format: organism-based; details: in vivo; how it was run: as §1
[5] = Toxicity in Sprague-Dawley rat assessed as maximum tolerated dose administered via iv infusion for 5 mins; format: organism-based; details: in vivo; how it was run: as §1
[6] = Volume of distribution at steady state in male Sprague-Dawley rat at 10 mg/kg, iv administered as bolus injection and measured after 48 hrs by LC-MS/MS analysis; format: ADME, organism-based; details: in vivo, read-out: Vdss
How it was run: (§2)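 Rats dosed once by 10 mg/kg i.v. bolus with either the parent spectinamide or the phosphate prodrug at an equivalent molar amount. Plasma parent-drug concentration-time profiles gave AUC, Cmax, clearance, Vss and terminal half-life, reported as mean ± spread.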

[7] = AUC in male Sprague-Dawley rat at 10 mg/kg, iv administered as bolus injection and measured after 48 hrs by LC-MS/MS analysis; format: ADME, organism-based; details: in vivo; how it was run: as §2
[8] = Clearance in male Sprague-Dawley rat at 10 mg/kg, iv administered as bolus injection and measured after 48 hrs by LC-MS/MS analysis; format: ADME, organism-based; details: in vivo; how it was run: as §2
[9] = Cmax in male Sprague-Dawley rat at 10 mg/kg, iv administered as bolus injection and measured after 48 hrs by LC-MS/MS analysis; format: ADME, organism-based; details: in vivo; how it was run: as §2
Bacterial 70S ribosome = experiment: Inhibition of ribosome-mediated protein synthesis in Mycobacterium smegmatis; format: subcellular, Mycolicibacterium smegmatis
[10] = Half life in male Sprague-Dawley rat at 10 mg/kg, iv administered as bolus injection and measured after 48 hrs by LC-MS/MS analysis; format: ADME, organism-based; details: in vivo; how it was run: as §2
[11] = (§3) Prodrug conversion in male Sprague-Dawley rat assessed as volume of distribution at steady state of 2-(5-chloropyridin-2-yl)-N-((2R,4R,4aS,5aR,6S,7S,8R,9S,9aR,10aS)-4a,7,9-trihydroxy-2-methyl-6,8-bis(methylamino)decahydro-2H-benzo[b]pyrano[2,3-e][1,4]dioxin-4-yl)acetamide at 10 mg/kg, iv administered as bolus injection and measured after 48 hrs by LC-MS/MS analysis; format: ADME, organism-based; details: in vivo; how it was run: as §2
[12] = Stability of compound in plasmaLyte A and milli-Q water mixture measured for >=6 hrs at room temperature by LC-MS/MS analysis; format: physicochemical; details: buffer
How it was run: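 Prodrug held in dosing vehicle alone at room temperature for at least 6 hours, with compound integrity monitored over time.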

[13] = as §3, with “half-life” for “volume of distribution at steady state”; format: ADME, organism-based; details: in vivo; how it was run: as §2
[14] = test system: Mycobacterium tuberculosis; experiment: Antibacterial activity against Mycobacterium tuberculosis H37Rv by whole cell MIC assay; format: functional, organism-based
[15] = as §3, with “Cmax” for “volume of distribution at steady state”; format: ADME, organism-based; details: in vivo; how it was run: as §2
[16] = Prodrug conversion in rat plasma assessed as 2-(5-chloropyridin-2-yl)-N-((2R,4R,4aS,5aR,6S,7S,8R,9S,9aR,10aS)-4a,7,9-trihydroxy-2-methyl-6,8-bis(methylamino)decahydro-2H-benzo[b]pyrano[2,3-e][1,4]dioxin-4-yl)acetamide formation by measuring half-life at 0.1 to 1 microg/ml; format: ADME, cell-free; details: dose 0.1-1 µg/ml
How it was run: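 Prodrug incubated in vitro in fresh rat plasma. Appearance of the parent drug was followed over time to give a conversion half-life.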

[17] = as §3, with “clearance” for “volume of distribution at steady state”; format: ADME, organism-based; details: in vivo; how it was run: as §2
[18] = as §3, with “AUC” for “volume of distribution at steady state”; format: ADME, organism-based; details: in vivo; how it was run: as §2

Compound `CN[C@@H]1[C@H](O)[C@H](NC)[C@H]2O[C@]3(O)[C@H](O[C@@H]2[C@H]1O)O[C@H](C)C[C@H]3NC(=O)Cc1ccc(Cl)cn1` has an MTD at 0.25 h [1] of 150 mg/kg, an MTD at 5 s [2] of 75 mg/kg and an MTD at 0.5 h [3] of 300 mg/kg. For the same compound, the MTD at 0.5 min [4] was 100 mg/kg and the MTD at 5 min [5] was 100 mg/kg.
In the case of `CN[C@@H]1[C@H](O)[C@H](NC)[C@H]2O[C@]3(O)[C@H](O[C@@H]2[C@H]1O)O[C@H](C)C[C@H]3NC(=O)Cc1ccc(O)cn1`, the Vd [6] is reported as 0.494 L/kg, the MTD at 0.25 h [1] is reported as > 500 mg/kg and the AUC at 48 h [7] is reported as 22000 ng·h/mL. It also gave a clearance [8] of 7.72 mL/min/kg, a Cmax [9] of 47000 ng/mL and an MTD at 5 s [2] of 200 mg/kg. It also gave an IC50 (Bacterial 70S ribosome) of 1790 nM, an MTD at 0.5 min [4] of 200 mg/kg and an MTD at 5 min [5] of 350 mg/kg. For the same compound, the half-life [10] was 23.5 min.
For `CN[C@@H]1[C@H](O)[C@H](NC)[C@H]2O[C@]3(O)[C@H](O[C@@H]2[C@H]1O)O[C@H](C)C[C@H]3NC(=O)Cc1ccc(OP(=O)(O)O)cn1`, the Vdss [11] was 0.322 L/kg, the Stability [12] was “Stable” and the t1/2 [13] was 23.4 min. For the same compound, the Activity [14] was “inactive”, the Cmax [15] was 38900 ng/mL and the MTD at 5 s [2] was > 500 mg/kg. The IC50 (Bacterial 70S ribosome) was 12200 nM, the t1/2 [16] was 19 min and the CL [17] was 9.1 mL/min/kg. For the same compound, the AUC [18] was 18500 ng·h/mL.
With `CN[C@@H]1[C@H](O)[C@H](NC)[C@H]2O[C@@]3(O)C(=O)C[C@@H](C)O[C@H]3O[C@@H]2[C@H]1O` [SPECTINOMYCIN] the IC50 (Bacterial 70S ribosome) was 1080 nM.
